Measurements from ChEMBL document CHEMBL1152672, “Side chain azasteroids and thiasteroids as sterol methyltransferase inhibitors in ergosterol biosynthesis” (2009).
Converted amounts (≈) assume the structure as drawn. One block for each compound: values may come before it. The source made the active and inactive calls. The rule behind the calls is not given here.

How the values were obtained:
[1] = target: T1, Sterol 24-C-methyltransferase (Yarrowia lipolytica) (UniProt Q6C2D9); experiment: Inhibition of Yarrowia lipolytica 24-SMT assessed as cholesta-7,24-dien-3-trimethylsilyl derivative at 0.06 ug/mL after 48 hrs by GC-MS analysis relative to untreated control; set-up: scale not given: the % may be the effect or the level left
T1 sequence (whole entry): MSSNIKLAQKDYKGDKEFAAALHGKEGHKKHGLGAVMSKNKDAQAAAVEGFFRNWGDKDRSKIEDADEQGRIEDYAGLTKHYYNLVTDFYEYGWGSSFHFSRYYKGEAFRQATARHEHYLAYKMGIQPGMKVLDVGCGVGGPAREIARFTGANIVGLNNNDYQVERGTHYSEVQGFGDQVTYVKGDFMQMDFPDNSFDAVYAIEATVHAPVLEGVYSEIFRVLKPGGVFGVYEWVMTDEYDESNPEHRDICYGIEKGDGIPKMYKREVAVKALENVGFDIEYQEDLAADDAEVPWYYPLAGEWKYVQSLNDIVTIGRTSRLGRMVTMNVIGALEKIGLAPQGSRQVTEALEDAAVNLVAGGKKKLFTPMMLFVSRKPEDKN
Outline: (§1)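 Whole-cell sterol profiling. Y. lipolytica at 50,000 CFU/mL was exposed to compounds added from ethanol for 48 ± 2 h at 28 °C, and the MIC/2 and/or MIC/4 wells were used. Cells were pelleted and PBS-washed, then saponified in 1 M NaOH at 70 °C for 1 h. Sterols were extracted into TBME with a cholesterol internal standard and silylated to TMS ethers. GC-MS full scan, with each sterol given as % of total integrated quantifier-ion area.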

[2] = target: T1, Sterol 24-C-methyltransferase (Yarrowia lipolytica); experiment: Inhibition of Yarrowia lipolytica 24-SMT assessed as cholesta-5,7,24-trien-3-trimethylsilyl derivative at 0.06 ug/mL after 48 hrs by GC-MS analysis relative to untreated control; set-up: scale not given: the % may be the effect or the level left; outline: as §1
Yarrowia lipolytica [3] = experiment: Antimicrobial activity against Yarrowia lipolytica after 48 hrs; type: functional
Outline: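 Broth dilution MIC per DIN 58940-84. Log-phase Y. lipolytica in yeast extract/peptone/glucose medium, counted against a 0.5 McFarland standard (A570) and seeded at 50,000 CFU/mL in 2 mL wells. Compounds added from ethanol; final concentrations 2 to 0.06125 µg/mL unless otherwise stated. Plates incubated 48 ± 2 h at 28 °C. MIC is the lowest concentration with no visible growth.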

[4] = target: T1, Sterol 24-C-methyltransferase (Yarrowia lipolytica); experiment: Inhibition of Yarrowia lipolytica 24-SMT assessed as dehydroergosterol-3-trimethylsilyl derivative at 0.06 ug/mL after 48 hrs by GC-MS analysis relative to untreated control; set-up: scale not given: the % may be the effect or the level left; outline: as §1
[5] = target: T1, Sterol 24-C-methyltransferase (Yarrowia lipolytica); experiment: Inhibition of Yarrowia lipolytica 24-sterol C-methyltransferase assessed as ergosterol-3-trimethylsilyl derivative level at 0.06 ug/mL after 48 hrs by GC-MS analysis relative to untreated control; set-up: scale not given: the % may be the effect or the level left; outline: as §1
[6] = target: T1, Sterol 24-C-methyltransferase (Yarrowia lipolytica); experiment: Inhibition of Yarrowia lipolytica 24-SMT assessed as 5-dehydroepisterol-3-trimethylsilyl derivative at 0.06 ug/mL after 48 hrs by GC-MS analysis relative to untreated control; set-up: scale not given: the % may be the effect or the level left; outline: as §1
Yarrowia lipolytica [7] = experiment: Antimicrobial activity against Yarrowia lipolytica by agar diffusion test; type: functional, organism-based
[8] = target: T1, Sterol 24-C-methyltransferase (Yarrowia lipolytica); experiment: Inhibition of Yarrowia lipolytica 24-SMT assessed as zymosterol-3-trimethylsilyl derivative level at 0.06 ug/mL after 48 hrs by GC-MS analysis relative to untreated control; set-up: scale not given: the % may be the effect or the level left; outline: as §1
[9] = target: T1, Sterol 24-C-methyltransferase (Yarrowia lipolytica); experiment: Inhibition of Yarrowia lipolytica 24-SMT assessed as cholesta-5,7,24-trien-3-trimethylsilyl derivative at 0.1 ug/mL after 48 hrs by GC-MS analysis relative to untreated control; set-up: scale not given: the % may be the effect or the level left; outline: as §1
[10] = target: T1, Sterol 24-C-methyltransferase (Yarrowia lipolytica); experiment: Inhibition of Yarrowia lipolytica 24-SMT assessed as 5-dehydroepisterol-3-trimethylsilyl derivative at 0.1 ug/mL after 48 hrs by GC-MS analysis relative to untreated control; set-up: scale not given: the % may be the effect or the level left; outline: as §1
[11] = target: T1, Sterol 24-C-methyltransferase (Yarrowia lipolytica); experiment: Inhibition of Yarrowia lipolytica 24-SMT assessed as dehydroergosterol-3-trimethylsilyl derivative at 0.1 ug/mL after 48 hrs by GC-MS analysis relative to untreated control; set-up: scale not given: the % may be the effect or the level left; outline: as §1
[12] = target: T1, Sterol 24-C-methyltransferase (Yarrowia lipolytica); experiment: Inhibition of Yarrowia lipolytica 24-SMT assessed as zymosterol-3-trimethylsilyl derivative level at 0.1 ug/mL after 48 hrs by GC-MS analysis relative to untreated control; set-up: scale not given: the % may be the effect or the level left; outline: as §1
[13] = target: T1, Sterol 24-C-methyltransferase (Yarrowia lipolytica); experiment: Inhibition of Yarrowia lipolytica 24-SMT assessed as lanosterol-3-trimethylsilyl derivative at 0.1 ug/mL after 48 hrs by GC-MS analysis relative to untreated control; set-up: scale not given: the % may be the effect or the level left; outline: as §1
[14] = target: T1, Sterol 24-C-methyltransferase (Yarrowia lipolytica); experiment: Inhibition of Yarrowia lipolytica 24-SMT assessed as cholesta-7,24-dien-3-trimethylsilyl derivative at 0.1 ug/mL after 48 hrs by GC-MS analysis relative to untreated control; set-up: scale not given: the % may be the effect or the level left; outline: as §1
[15] = target: T1, Sterol 24-C-methyltransferase (Yarrowia lipolytica); experiment: Inhibition of Yarrowia lipolytica 24-SMT assessed as lanosterol-3-trimethylsilyl derivative at 0.06 ug/mL after 48 hrs by GC-MS analysis relative to untreated control; set-up: scale not given: the % may be the effect or the level left; outline: as §1
[16] = target: T1, Sterol 24-C-methyltransferase (Yarrowia lipolytica); experiment: Inhibition of Yarrowia lipolytica 24-sterol C-methyltransferase assessed as cholesta-5,7,24-trien-3-trimethylsilyl derivative at 1 ug/mL after 48 hrs by GC-MS analysis relative to untreated control; set-up: scale not given: the % may be the effect or the level left; outline: as §1
[17] = target: T1, Sterol 24-C-methyltransferase (Yarrowia lipolytica); experiment: Inhibition of Yarrowia lipolytica 24-SMT assessed as dehydroergosterol-3-trimethylsilyl derivative at 1 ug/mL after 48 hrs by GC-MS analysis relative to untreated control; set-up: scale not given: the % may be the effect or the level left; outline: as §1
[18] = target: T1, Sterol 24-C-methyltransferase (Yarrowia lipolytica); experiment: Inhibition of Yarrowia lipolytica 24-SMT assessed as 5-dehydroepisterol-3-trimethylsilyl derivative at 1 ug/mL after 48 hrs by GC-MS analysis relative to untreated control; set-up: scale not given: the % may be the effect or the level left; outline: as §1
[19] = target: T1, Sterol 24-C-methyltransferase (Yarrowia lipolytica); experiment: Inhibition of Yarrowia lipolytica 24-SMT assessed as cholesta-7,24-dien-3-trimethylsilyl derivative at 1 ug/mL after 48 hrs by GC-MS analysis relative to untreated control; set-up: scale not given: the % may be the effect or the level left; outline: as §1
[20] = target: T1, Sterol 24-C-methyltransferase (Yarrowia lipolytica); experiment: Inhibition of Yarrowia lipolytica 24-SMT assessed as 5-dehydroepisterol-3-trimethylsilyl derivative at 8 ug/mL after 48 hrs by GC-MS analysis relative to untreated control; set-up: scale not given: the % may be the effect or the level left; outline: as §1
[21] = target: T1, Sterol 24-C-methyltransferase (Yarrowia lipolytica); experiment: Inhibition of Yarrowia lipolytica 24-sterol C-methyltransferase assessed as ergosterol-3-trimethylsilyl derivative level at 2 ug/mL after 48 hrs by GC-MS analysis relative to untreated control; set-up: scale not given: the % may be the effect or the level left; outline: as §1
[22] = target: T1, Sterol 24-C-methyltransferase (Yarrowia lipolytica); experiment: Inhibition of Yarrowia lipolytica 24-SMT assessed as dehydroergosterol-3-trimethylsilyl derivative at 8 ug/mL after 48 hrs by GC-MS analysis relative to untreated control; set-up: scale not given: the % may be the effect or the level left; outline: as §1
[23] = target: T1, Sterol 24-C-methyltransferase (Yarrowia lipolytica); experiment: Inhibition of Yarrowia lipolytica 24-SMT assessed as 5-dehydroepisterol-3-trimethylsilyl derivative at 2 ug/mL after 48 hrs by GC-MS analysis relative to untreated control; set-up: scale not given: the % may be the effect or the level left; outline: as §1
[24] = target: T1, Sterol 24-C-methyltransferase (Yarrowia lipolytica); experiment: Inhibition of Yarrowia lipolytica 24-SMT assessed as cholesta-5,7,24-trien-3-trimethylsilyl derivative at 8 ug/mL after 48 hrs by GC-MS analysis relative to untreated control; set-up: scale not given: the % may be the effect or the level left; outline: as §1
[25] = target: T1, Sterol 24-C-methyltransferase (Yarrowia lipolytica); experiment: Inhibition of Yarrowia lipolytica 24-SMT assessed as cholesta-7,24-dien-3-trimethylsilyl derivative at 2 ug/mL after 48 hrs by GC-MS analysis relative to untreated control; set-up: scale not given: the % may be the effect or the level left; outline: as §1
[26] = target: T1, Sterol 24-C-methyltransferase (Yarrowia lipolytica); experiment: Inhibition of Yarrowia lipolytica 24-SMT assessed as cholesta-5,7,24-trien-3-trimethylsilyl derivative at 2 ug/mL after 48 hrs by GC-MS analysis relative to untreated control; set-up: scale not given: the % may be the effect or the level left; outline: as §1
[27] = target: T1, Sterol 24-C-methyltransferase (Yarrowia lipolytica); experiment: Inhibition of Yarrowia lipolytica 24-SMT assessed as dehydroergosterol-3-trimethylsilyl derivative at 2 ug/mL after 48 hrs by GC-MS analysis relative to untreated control; set-up: scale not given: the % may be the effect or the level left; outline: as §1
[28] = target: T1, Sterol 24-C-methyltransferase (Yarrowia lipolytica); experiment: Inhibition of Yarrowia lipolytica 24-SMT assessed as cholesta-7,24-dien-3-trimethylsilyl derivative at 8 ug/mL after 48 hrs by GC-MS analysis relative to untreated control; set-up: scale not given: the % may be the effect or the level left; outline: as §1

- Activity [1]: 5.4%
- Activity [2]: 60.8%
- MIC (Yarrowia lipolytica [3]): 0.25 µg/mL (≈ 0.645 µM)
- Activity [4]: 25.9%
- Activity [5]: 5%
- Activity [6]: 2.9%
SMILES: CCCNCC[C@@H](C)[C@H]1CC[C@H]2C3=CC[C@H]4C[C@@H](O)CC[C@]4(C)[C@H]3CC[C@]12C

- MIC (Yarrowia lipolytica [7]): inactive
SMILES: C[C@H](/C=C/c1ccccn1)[C@H]1CC[C@H]2C3=CCC4C[C@@H](O)CC[C@]4(C)[C@H]3CC[C@]12C (some centres undefined)

- MIC (Yarrowia lipolytica [3]): 0.25 µg/mL (≈ 0.645 µM)
- Activity [9]: 43.3%
- Activity [10]: 4.4%
- Activity [11]: 47.6%
- Activity [12]: 1.2%
- Activity [13]: 0.3%
- Activity [14]: 3.1%
SMILES: CC(C)CNC[C@@H](C)[C@H]1CC[C@H]2C3=CC[C@H]4C[C@@H](O)CC[C@]4(C)[C@H]3CC[C@]12C

- Activity [2]: 18.3%
- MIC (Yarrowia lipolytica [3]): 0.5 µg/mL
- Activity [4]: 67.9%
- Activity [5]: 11.8%
- Activity [6]: 1.8%
- Activity [15]: 0.2%
SMILES: C[C@H](/C=C/c1cc[n+](C)cc1)[C@H]1CCC2C3=CCC4C[C@@H](O)CC[C@]4(C)C3CC[C@@]21C.[I-] (some centres undefined)

- MIC (Yarrowia lipolytica [7]): inactive
SMILES: C[C@H](/C=C/c1ccncc1)[C@H]1CC[C@H]2C3=CCC4C[C@@H](O)CC[C@]4(C)[C@H]3CC[C@]12C (some centres undefined)

Continued, compound first:

SMILES: CCCCCCCCCCCCNC[C@@H](C)[C@H]1CC[C@H]2C3=CC[C@H]4C[C@@H](O)CC[C@]4(C)[C@H]3CC[C@]12C
- MIC (Yarrowia lipolytica [7]): inactive

SMILES: CCCCCNC[C@@H](C)[C@H]1CC[C@H]2C3=CC[C@H]4C[C@@H](O)CC[C@]4(C)[C@H]3CC[C@]12C
- Activity [8]: 0.4%
- Activity [1]: 1.6%
- Activity [2]: 20.4%
- MIC (Yarrowia lipolytica [3]): 0.25 µg/mL (≈ 0.622 µM)
- Activity [4]: 68.9%
- Activity [5]: 4.9%
- Activity [6]: 3.8%

SMILES: C[C@H](CNCCN(C)C)[C@H]1CC[C@H]2C3=CC[C@H]4C[C@@H](O)CC[C@]4(C)[C@H]3CC[C@]12C
- Activity [16]: 68%
- MIC (Yarrowia lipolytica [3]): > 2 µg/mL
- Activity [17]: 24.3%
- Activity [18]: 3.1%
- Activity [19]: 4.5%

SMILES: C[C@H](CNCCCN(C)C)[C@H]1CC[C@H]2C3=CC[C@H]4C[C@@H](O)CC[C@]4(C)[C@H]3CC[C@]12C
- Activity [20]: 2.3%
- MIC (Yarrowia lipolytica [3]): > 2 µg/mL
- Activity [21]: 2.7%
- Activity [22]: 27.2%
- Activity [23]: 3.3%
- Activity [24]: 65.4%
- Activity [25]: 2%
- Activity [26]: 25.6%
- Activity [27]: 66.4%
- Activity [28]: 5.1%
